Measurements: ChEMBL document CHEMBL3808334, “Synthesis and in vitro evaluation of novel triazine analogues as anticancer agents and their interaction studies with bovine serum albumin” (Eur J Med Chem, 2016)

Assays:
Assay type in all cases: functional
A549 [1] = assay: Growth inhibition of human A549/ATCC cells assessed as cell growth at 10^-4 M incubated for 48 hrs by sulforhodamine B assay; details: A549, 48 h, read-out: Activity
[2] = Growth inhibition of human HCT15 cells assessed as cell growth at 10^-4 M incubated for 48 hrs by sulforhodamine B assay; details: HCT-15, 48 h, read-out: Activity
Method in brief: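 Cells seeded at 5,000–40,000/well according to doubling time and preincubated 24 h at 37 °C, 5% CO2. Time-zero plates were TCA-fixed. DMSO concentrate was diluted in medium with 50 µg/ml gentamicin to give five concentrations (10-fold or ½ log steps), then exposed 48 h. Cells were TCA-fixed, stained with 0.4% SRB and read at 515 nm. Percent growth was taken against time-zero and control; GI50, TGI and LC50 derived.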

[3] = Growth inhibition of human SF539 cells assessed as cell growth at 10^-4 M incubated for 48 hrs by sulforhodamine B assay; details: SF-539, 48 h, read-out: Activity
[4] = Growth inhibition of human OVCAR5 cells assessed as cell growth at 10^-7 M incubated for 48 hrs by sulforhodamine B assay; details: OVCAR-5, 48 h, read-out: Activity
A549 [5] = assay: Growth inhibition of human A549/ATCC cells incubated for 48 hrs by sulforhodamine B assay; details: A549, 48 h
Method in brief: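 Five-dose assay: five concentrations from 10-fold or ½-log serial dilutions. Cells are plated at 5,000–40,000 per well according to doubling time, grown 24 h, then exposed 48 h at 37 °C, 5% CO₂. Fixed with cold 50% TCA (final addition) for 60 min at 4 °C and stained with 0.4% SRB in 1% acetic acid. Bound dye is solubilized in 10 mM Tris base and read at 515 nm. GI₅₀ is where [(Ti−Tz)/(C−Tz)]×100 = 50, with a time-zero plate as Tz.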

T47D [6] = assay: Growth inhibition of human T47D cells assessed as cell growth at 10^-4 M incubated for 48 hrs by sulforhodamine B assay; details: read-out: Activity
[7] = Growth inhibition of human HOP92 cells assessed as cell growth at 10 uM incubated for 48 hrs by sulforhodamine B assay; details: HOP-92, 48 h, read-out: Activity
Malme-3M = assay: Growth inhibition of human MALME-3M cells assessed as cell growth at 10^-6 M incubated for 48 hrs by sulforhodamine B assay; details: read-out: Activity
[8] = Growth inhibition of human SW620 cells assessed as cell growth at 10^-8 M incubated for 48 hrs by sulforhodamine B assay; details: SW-620, 48 h, read-out: Activity
NCI-H322M = assay: Growth inhibition of human NCI-H322M cells assessed as cell growth at 10 uM incubated for 48 hrs by sulforhodamine B assay; details: read-out: Activity
[9] = Growth inhibition of human SF295 cells incubated for 48 hrs by sulforhodamine B assay; details: SF-295, 48 h
Method in brief: (§1)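 Cells were plated at 5,000–40,000 per well according to doubling time and preincubated 24 h at 37 °C in 5% CO2; time-zero plates were then TCA-fixed. Five concentrations (10-fold or ½-log dilutions, DMSO stock) were incubated 48 h. Cells were TCA-fixed, stained with 0.4% SRB and read at 515 nm. GI50 was taken where [(Ti−Tz)/(C−Tz)]×100 = 50.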

M14 [10] = assay: Growth inhibition of human M14 cells assessed as cell growth at 10 uM incubated for 48 hrs by sulforhodamine B assay; details: M14, 48 h, read-out: Activity
M14 [11] = assay: Growth inhibition of human M14 cells assessed as cell growth at 10^-5 M incubated for 48 hrs by sulforhodamine B assay; details: M14, 48 h, read-out: Activity
SN12C = assay: Growth inhibition of human SN12C cells assessed as cell growth at 10^-8 M incubated for 48 hrs by sulforhodamine B assay; details: read-out: Activity
HT-29 = assay: Growth inhibition of human HT-29 cells assessed as cell growth at 10^-5 M incubated for 48 hrs by sulforhodamine B assay; details: HT-29, 48 h, read-out: Activity
T47D [12] = assay: Growth inhibition of human T47D cells assessed as cell growth at 10^-8 M incubated for 48 hrs by sulforhodamine B assay; details: read-out: Activity
[13] = Growth inhibition of human SF268 cells assessed as cell growth at 10^-7 M incubated for 48 hrs by sulforhodamine B assay; details: SF-268, 48 h, read-out: Activity
[14] = Growth inhibition of human OVCAR8 cells incubated for 48 hrs by sulforhodamine B assay; details: OVCAR-8, 48 h; method in brief: as §1
[15] = Growth inhibition of human LOXIMVI cells assessed as cell growth at 10^-4 M incubated for 48 hrs by sulforhodamine B assay; details: LOX IMVI, read-out: Activity
SK-MEL-28 = assay: Growth inhibition of human SK-MEL-28 cells assessed as cell growth at 10^-4 M incubated for 48 hrs by sulforhodamine B assay; details: SK-MEL-28, 48 h, read-out: Activity
NCI/ADR-RES = assay: Growth inhibition of human NCI/ADR-RES cells assessed as cell growth at 10 uM incubated for 48 hrs by sulforhodamine B assay; details: read-out: Activity
[16] = Growth inhibition of human OVCAR5 cells assessed as cell growth at 10^-5 M incubated for 48 hrs by sulforhodamine B assay; details: OVCAR-5, 48 h, read-out: Activity
NCI-H460 = assay: Growth inhibition of human NCI-H460 cells assessed as cell growth at 10^-8 M incubated for 48 hrs by sulforhodamine B assay; details: NCI-H460, 48 h, read-out: Activity
KM12 = assay: Growth inhibition of human KM12 cells assessed as cell growth at 10^-7 M incubated for 48 hrs by sulforhodamine B assay; details: KM12, 48 h, read-out: Activity
MCF7 = assay: Growth inhibition of human MCF7 cells assessed as cell growth at 10^-5 M incubated for 48 hrs by sulforhodamine B assay; details: MCF7, 48 h, read-out: Activity
[17] = Growth inhibition of human HOP62 cells assessed as cell growth at 10^-5 M incubated for 48 hrs by sulforhodamine B assay; details: HOP-62, 48 h, read-out: Activity
CCRF-CEM = assay: Growth inhibition of human CCRF-CEM cells assessed as cell growth at 10 uM incubated for 48 hrs by sulforhodamine B assay; details: read-out: Activity
Method in brief: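 One-dose screen at 10 µM final. Cells are plated at 5,000–40,000 per well according to doubling time and preincubated 24 h at 37 °C, 5% CO₂. Compound (DMSO stock diluted in medium with 50 µg/ml gentamicin) is then added for 48 h. Growth percent is read by sulforhodamine B staining, absorbance at 515 nm.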

[18] = read-out: LC50 (the source's name)
[19] = read-out: pLC50 (the source's name) (converted)

Clc1ccc(-c2nc(Nc3ccc(-c4nc5ccccc5[nH]4)cc3)nc(N3CCOCC3)n2)cc1
growth at 100 µM (A549 [1]): -53%
growth at 100 µM [2]: -10%
growth at 100 µM [3]: -38%
growth at 0.1 µM [4]: 92%
GI50 (A549 [5]; read-out: GI50): 0.666 µM
CC50 (A549 [5]; [18]): 5.54 µM
TGI (A549 [5]; read-out: TGI): 2.13 µM
GI50 (A549 [5]; read-out: pGI50 (converted)): 0.661 µM
CC50 (A549 [5]; [19]): 5.5 µM
TGI (A549 [5]; read-out: pTGI (converted)): 2.14 µM
growth at 100 µM (T47D [6]): -32%
growth at 10 µM [7]: -72.1%
growth at 1 µM (Malme-3M): 111%
growth at 0.01 µM [8]: 94%
growth at 10 µM (NCI-H322M): -92.8%
GI50 ([9]; read-out: GI50): 1.47 µM
TGI ([9]; read-out: TGI): 2.99 µM
GI50 ([9]; read-out: pGI50 (converted)): 1.48 µM
TGI ([9]; read-out: pTGI (converted)): 3.02 µM
growth at 10 µM (M14 [10]): -82.6%
growth at 10 µM (M14 [11]): -85%
growth at 0.01 µM (SN12C): 95%
growth at 10 µM (HT-29): -74%
growth at 0.01 µM (T47D [12]): 99%
growth at 0.1 µM [13]: 96%
GI50 ([14]; read-out: GI50): 1.12 µM
CC50 [14, 18]: 6.09 µM
TGI ([14]; read-out: TGI): 2.61 µM
GI50 ([14]; read-out: pGI50 (converted)): 1.12 µM
CC50 [14, 19]: 6.03 µM
TGI ([14]; read-out: pTGI (converted)): 2.63 µM
growth at 100 µM [15]: 2%
growth at 100 µM (SK-MEL-28): -24%
growth at 10 µM (NCI/ADR-RES): -87.5%
growth at 10 µM [16]: -79%
growth at 0.01 µM (NCI-H460): 101%
growth at 0.1 µM (KM12): 97%
growth at 10 µM (MCF7): -66%
growth at 10 µM [17]: -77%
growth at 10 µM (CCRF-CEM): -91.5%

c1ccc2[nH]c(-c3ccc(Nc4nc(N5CCCCC5)nc(N5CCOCC5)n4)cc3)nc2c1
growth at 100 µM (A549 [1]): -12%
growth at 100 µM [2]: -22%
growth at 100 µM [3]: -76%
growth at 0.1 µM [4]: 100%
GI50 (A549 [5]; read-out: GI50): 3.27 µM
CC50 (A549 [5]; [18]): > 100 µM
TGI (A549 [5]; read-out: TGI): 13.2 µM
GI50 (A549 [5]; read-out: pGI50 (converted)): 3.24 µM
CC50 (A549 [5]; [19]): > 100 µM
TGI (A549 [5]; read-out: pTGI (converted)): 13.2 µM
growth at 100 µM (T47D [6]): -43%
growth at 10 µM [7]: 43.4%
growth at 1 µM (Malme-3M): 98%
growth at 0.01 µM [8]: 97%
growth at 10 µM (NCI-H322M): 35%
GI50 ([9]; read-out: GI50): 1.85 µM
CC50 [9, 18]: 34.6 µM
TGI ([9]; read-out: TGI): 4.6 µM
GI50 ([9]; read-out: pGI50 (converted)): 1.86 µM
CC50 [9, 19]: 34.7 µM
TGI ([9]; read-out: pTGI (converted)): 4.57 µM
growth at 10 µM (M14 [10]): -24.5%
growth at 10 µM (M14 [11]): -45%
growth at 0.01 µM (SN12C): 95%
growth at 10 µM (HT-29): -36%
growth at 0.01 µM (T47D [12]): 93%
growth at 0.1 µM [13]: 98%
GI50 ([14]; read-out: GI50): 3.24 µM
CC50 [14, 18]: > 100 µM
TGI ([14]; read-out: TGI): 14.3 µM
GI50 ([14]; read-out: pGI50 (converted)): 3.24 µM
CC50 [14, 19]: > 100 µM
TGI ([14]; read-out: pTGI (converted)): 14.1 µM
growth at 100 µM [15]: -65%
growth at 100 µM (SK-MEL-28): -54%
growth at 10 µM (NCI/ADR-RES): 45.6%
growth at 10 µM [16]: 16%
growth at 0.01 µM (NCI-H460): 101%
growth at 0.1 µM (KM12): 103%
growth at 10 µM (MCF7): -10%
growth at 10 µM [17]: -52%
growth at 10 µM (CCRF-CEM): 8.74%
